This note sets out measurements from ChEMBL document CHEMBL4480465, “Anti-inflammatory Mono- and Dimeric Sorbicillinoids from the Marine-Derived Fungus Trichoderma reesei 4670” (J Nat Prod, 2019).

The subject of one experiment is MCF7. The experiment in a line: Cytotoxicity against human MCF7 cells by MTT assay. It counts as functional, cell-based.
For a further experiment, the system named is HeLa. Description: Cytotoxicity against human HeLa cells by MTT assay. It counts as functional, cell-based.
Another experiment relates to HepG2. The experiment in a line: Cytotoxicity against human HepG2 cells by MTT assay. It counts as functional, cell-based.
The subject of experiment [1] is RAW264.7. The experiment in a line: Antiinflammatory activity against mouse RAW264.7 cells assessed as inhibition of LPS-induced nitric oxide production measured after 24 hrs. It counts as functional, cell-based. Particulars: RAW264.7, 24 h. In short, it runs like this: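 RAW264.7 cells seeded at 5 × 10^4 per well and grown 24 h, then given LPS (1 μg/mL) together with graded compound concentrations (DMSO stocks) for 24 h. NO in the medium was read with nitric oxide detection reagents I and II, measuring absorbance at 540 nm. IC50 came from normalized response–variable slope curve fits, mean of n = 3.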

The subject of experiment [2] is RAW264.7. The experiment in a line: Cytotoxicity against mouse RAW264.7 cells by MTT assay. It counts as cell-based.

The structures appear in SMILES notation. Calls of active or inactive are those of the source. The rule behind the calls is not given here.

As for `Cc1c(O)ccc(C(=O)C[C@@H]2CC[C@H]([C@H](C)O)O2)c1O`, the outcome with MCF7, with HeLa and in the experiment with HepG2 was inactive. The IC50 in the experiment with RAW264.7 [1] and with RAW264.7 [2] was greater than 50 µM throughout.

With `C/C=C/C=C/C(O)=C1\C(=O)C(C)=C(O)[C@@]2(C)O[C@@]3(O)[C@@](C)(O)CC4=C(O[C@H](/C=C/C)CC4=O)[C@@]3(C)[C@@H]12`, the outcome with MCF7, in the experiment on HeLa and in the experiment with HepG2 was inactive. Moreover, the IC50 with RAW264.7 [1] was 32 µM; in the experiment with RAW264.7 [2] it was greater than 50 µM.

As to `C/C=C/C=C/C(=O)c1c(O)c(C)cc(C)c1O`, the outcome with MCF7, in the experiment on HeLa and with HepG2 was inactive. Moreover, the IC50 was 3.3 µM in the experiment on RAW264.7 [1] and greater than 50 µM in the experiment with RAW264.7 [2].

As for `C/C=C/CCCc1cc(C)c(O)cc1O`, the outcome in the experiment with MCF7, in the experiment on HeLa and with HepG2 was inactive. Moreover, the IC50 was 13 µM with RAW264.7 [1] and greater than 50 µM with RAW264.7 [2].

On to `CC1=C(O)[C@@]2(C)O[C@@]3(O)[C@@](C)(O)C\C(=C(O)/C=C/C=C/CO)C(=O)[C@@]3(C)[C@H]2\C(=C(O)/C=C/C=C/CO)C1=O`, for which the result with MCF7, in the experiment with HeLa and in the experiment on HepG2 was inactive. Further, the IC50 in the experiment with RAW264.7 [1] and with RAW264.7 [2] was greater than 50 µM in each case.

For the molecule `Cc1cc(C(=O)CCC(=O)O)c(O)c(C)c1O`, the outcome in the experiment with MCF7, in the experiment with HeLa and in the experiment on HepG2 was inactive. Moreover, the IC50 with RAW264.7 [1] and with RAW264.7 [2] was greater than 50 µM throughout.

With `C/C=C/C=C/C(O)=C1/C(=O)C(C)=C(O)[C@@]2(C)O[C@@]3(O)[C@@](C)(O)CC(C(=O)CC/C=C/C)=C(O)[C@@]3(C)[C@@H]12`, the outcome with MCF7, with HeLa and with HepG2 was inactive. In addition, the figures for the IC50 with RAW264.7 [1] and in the experiment with RAW264.7 [2] were 5.9 µM and greater than 50 µM, respectively.

In the case of `C/C=C/C=C/C(O)=C1\C(=O)C(C)=C(O)[C@@]2(C)O[C@@]3(O)[C@@](C)(O)CC4=C(O[C@@H](/C=C/C)CC4=O)[C@@]3(C)[C@@H]12`, the outcome in the experiment on MCF7, in the experiment with HeLa and with HepG2 was inactive. For the same molecule, the IC50 in the experiment on RAW264.7 [1] was 22 µM; in the experiment on RAW264.7 [2] it was greater than 50 µM.

Take `Cc1cc(C(=O)CC/C=C/C(=O)O)c(O)cc1O`: the result with MCF7, in the experiment on HeLa and with HepG2 was inactive. The IC50 with RAW264.7 [1] and in the experiment with RAW264.7 [2] was greater than 50 µM in each case.

`C/C=C/C=C/C(O)=C1\C[C@](C)(O)[C@]2(O)O[C@]3(C)C(O)=C(C)C(=O)/C(=C(O)/C=C/C=C/C)[C@@H]3[C@]2(C)C1=O`: the result in the experiment on MCF7, in the experiment on HeLa and with HepG2 was inactive. For the same molecule, the IC50 was 9.9 µM in the experiment on RAW264.7 [1] and greater than 50 µM in the experiment on RAW264.7 [2].

Turning to `Cc1cc(C(=O)CCC(=O)O)c(O)cc1O`, the outcome in the experiment on MCF7, with HeLa and with HepG2 was inactive. Besides, the IC50 with RAW264.7 [1] and with RAW264.7 [2] was greater than 50 µM each time.

On to `Cc1cc2c(c(C)c1O)O[C@H](CCCO)CC2=O`, for which the outcome with MCF7, in the experiment with HeLa and in the experiment on HepG2 was inactive. Further, the concentration for half-maximal inhibition (IC50) was 38 µM in the experiment on RAW264.7 [1] and greater than 50 µM in the experiment on RAW264.7 [2].

For `Cc1cc2c(c(C)c1O)O[C@H](/C=C/CO)CC2=O`, the result in the experiment on MCF7, in the experiment with HeLa and in the experiment on HepG2 was inactive. Moreover, the results for the IC50 in the experiment on RAW264.7 [1] and with RAW264.7 [2] were 8.5 µM and greater than 50 µM, respectively.

In the case of `C/C=C/[C@@H](O)CC(=O)c1cc(C)c(O)cc1O`, the outcome in the experiment on MCF7, with HeLa and in the experiment with HepG2 was inactive. Besides, the results for the IC50 with RAW264.7 [1] and with RAW264.7 [2] were 12 µM and greater than 50 µM, respectively.

Consider `Cc1cc(C(=O)/C=C/C=C/CO)c(O)c(C)c1O`, for which the outcome in the experiment on MCF7, in the experiment with HeLa and in the experiment on HepG2 was inactive. Also, the IC50 was 6.8 µM in the experiment on RAW264.7 [1] and greater than 50 µM with RAW264.7 [2].

As for `C/C=C/CCC(=O)C1=C(O)[C@@]2(C)[C@H]3\C(=C(O)/C=C/C=C/CO)C(=O)C(C)=C(O)[C@@]3(C)O[C@@]2(O)[C@@](C)(O)C1`, the result in the experiment on MCF7, in the experiment on HeLa and in the experiment with HepG2 was inactive. The results for the IC50 in the experiment on RAW264.7 [1] and with RAW264.7 [2] were 22 µM and greater than 50 µM, respectively.

`C/C=C/CCC(=O)c1cc(C)c(O)cc1O` [SOHIRNONE A]: the outcome with MCF7, in the experiment on HeLa and in the experiment with HepG2 was inactive. Moreover, the IC50 is 14 µM in the experiment with RAW264.7 [1] and greater than 50 µM with RAW264.7 [2].

As to `CC1=C(O)[C@@]2(C)O[C@@]3(O)[C@@](C)(O)CC(C(=O)CC/C=C/CO)=C(O)[C@@]3(C)[C@H]2\C(=C(O)/C=C/C=C/CO)C1=O`, the outcome with MCF7, in the experiment on HeLa and in the experiment on HepG2 was inactive. In addition, the IC50 is 24 µM in the experiment on RAW264.7 [1] and greater than 50 µM in the experiment with RAW264.7 [2].

As to `C/C=C/C=C/C(O)=C1/C(=O)[C@]2(C)C(=O)[C@@](C)(O)[C@H]1[C@@H]1CC(=O)N(C)[C@@H]12`, the outcome in the experiment on MCF7, with HeLa and in the experiment with HepG2 was inactive. In addition, the IC50 with RAW264.7 [1] and with RAW264.7 [2] was greater than 50 µM each time.

With `COc1ccc2c(c1)c(CC(=O)O)c(C)n2C(=O)c1ccc(Cl)cc1` [INDOMETHACIN], the IC50 was 41 µM in the experiment on RAW264.7 [1] and greater than 50 µM with RAW264.7 [2].

In the case of `Cc1c(O)c(O)cc(C(=O)CC/C=C/CO)c1O`, the result with MCF7, in the experiment with HeLa and in the experiment with HepG2 was inactive. Moreover, the IC50 in the experiment on RAW264.7 [1] was 6.1 µM; in the experiment with RAW264.7 [2], greater than 50 µM.

As to `Cc1cc(C(=O)CC/C=C/CO)c(O)cc1O`, the result with MCF7, with HeLa and in the experiment with HepG2 was inactive. Also, the results for the IC50 in the experiment with RAW264.7 [1] and in the experiment with RAW264.7 [2] were 0.94 µM and greater than 50 µM, respectively.

As to `Cc1cc(C(=O)CCCCCO)c(O)cc1O`, the outcome with MCF7, with HeLa and with HepG2 was inactive. For the same molecule, the IC50 in the experiment on RAW264.7 [1] and in the experiment on RAW264.7 [2] was greater than 50 µM in each case.

For the molecule `Cc1cc(C(=O)CC/C=C/CO)c(O)c(C)c1O`, the outcome in the experiment with MCF7, with HeLa and in the experiment on HepG2 was inactive. In addition, the concentration for half-maximal inhibition (IC50) was 2.9 µM in the experiment on RAW264.7 [1] and greater than 50 µM in the experiment with RAW264.7 [2].

Turning to `C/C=C/C=C/C(O)=C1\C[C@](C)(O)[C@]2(O)O[C@]3(C)C(O)=C(C)C(=O)/C(=C(O)/C=C/C=C/CO)[C@@H]3[C@]2(C)C1=O`, the result in the experiment with MCF7, in the experiment with HeLa and with HepG2 was inactive. Moreover, the IC50 with RAW264.7 [1] is 6.1 µM; in the experiment with RAW264.7 [2] it was greater than 50 µM.
